Measured values published in ChEMBL document CHEMBL1140908, “New insights into the design of inhibitors of human S-adenosylmethionine decarboxylase: studies of adenine C8 substitution in structural analogues of S-adenosylmethionine” (J Med Chem, 2009).

target: T1, S-adenosylmethionine decarboxylase proenzyme (Homo sapiens, UniProt P17707); assay: Inhibition of human C-terminal His-tagged AdoMetDC assessed as release of 14CO2 from S-adenosyl-L-[carboxy-14C]methionine
T1 sequence (P17707 whole entry): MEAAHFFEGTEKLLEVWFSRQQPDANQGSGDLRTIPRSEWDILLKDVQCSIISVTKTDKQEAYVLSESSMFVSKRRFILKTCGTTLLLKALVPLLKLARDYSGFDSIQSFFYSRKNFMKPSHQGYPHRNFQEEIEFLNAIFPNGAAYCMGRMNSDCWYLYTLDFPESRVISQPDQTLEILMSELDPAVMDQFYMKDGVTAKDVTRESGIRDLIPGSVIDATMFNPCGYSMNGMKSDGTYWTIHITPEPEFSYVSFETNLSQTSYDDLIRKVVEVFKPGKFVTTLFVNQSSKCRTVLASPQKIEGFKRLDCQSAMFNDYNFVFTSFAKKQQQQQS
Outline: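 Enzyme: human AdoMetDC from a pQE30 plasmid with the (H)6 tag at the C-terminus in place of the terminal -QQQQQS. Expressed in E. coli JM109 with IPTG induction overnight at 15 °C, then purified on Talon resin and Sephadex G-75 in putrescine-containing buffer. Assay used 1 nM enzyme, no inhibitor plus at least five inhibitor concentrations. IC50 came from curve fits of concentration versus % inhibition.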

Row | Compound | IC50
1 | Cc1nc2c(N)ncnc2n1[C@@H]1O[C@H](C[S+](C)C)[C@@H](O)[C@H]1O | 3 µM
2 | CNc1nc2c(N)ncnc2n1[C@@H]1O[C@H](CN(C)CCCCON)[C@@H](O)[C@H]1O | 0.049 µM

target: T2, S-adenosylmethionine decarboxylase proenzyme (Homo sapiens) (UniProt P17707); assay: Inhibition of human C-terminal His-tagged AdoMetDC assessed as release of 14CO2 from S-adenosyl-L-[carboxy-14C]methionine at 100 uM
T2 sequence (whole entry): T1 sequence (P17707 whole entry)

Row | Compound | inhibition
3 | CN(CCON)C[C@H]1O[C@@H](n2c(-c3ccccc3)nc3c(N)ncnc32)[C@H](O)[C@@H]1O | < 5%
4 | CN(CCCCON)C[C@H]1O[C@@H](n2c(-c3ccccc3)nc3c(N)ncnc32)[C@H](O)[C@@H]1O | < 5%
5 | CN(CCCN)C[C@H]1O[C@@H](n2c(-c3ccccc3)nc3c(N)ncnc32)[C@H](O)[C@@H]1O | < 5%
6 | CN(CCNC(=N)N)C[C@H]1O[C@@H](n2cnc3c(N)ncnc32)[C@H](O)[C@@H]1O | < 5%
7 | CN(CCN)C[C@H]1O[C@@H](n2cnc3c(N)ncnc32)[C@H](O)[C@@H]1O | < 5%

Continued, values first:

Row | inhibition | Compound
8 | < 5% | CNCCCNC[C@H]1O[C@@H](n2c(NC)nc3c(N)ncnc32)[C@H](O)[C@@H]1O
9 | < 5% | CNCCNC[C@H]1O[C@@H](n2c(C)nc3c(N)ncnc32)[C@H](O)[C@@H]1O
10 | < 5% | CNCCNC[C@H]1O[C@@H](n2cnc3c(N)ncnc32)[C@H](O)[C@@H]1O
11 | < 5% | CNCCCNC[C@H]1O[C@@H](n2c(-c3ccccc3)nc3c(N)ncnc32)[C@H](O)[C@@H]1O
12 | < 5% | Cc1nc2c(N)ncnc2n1[C@@H]1O[C@H](CN(C)CC(N)=O)[C@@H](O)[C@H]1O
